Compound activity deposited in PubChem by Johns Hopkins Ion Channel Center.
KCNQ1 inh – blocks the human KCNQ1 potassium channel. 310,000 tested, 1.3% active. P51787. CHO-K1 KCNQ1, FluxOR thallium flux fluorescence; stronger effect = higher value. B-score at 10 µM;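 active = compounds whose thallium flux B-score, printed positive for inhibition, exceeds three library SD while starting fluorescence stays within three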;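 also: channel opened by potassium depolarization with thallium stimulus after 20 min compound exposure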
KCNK3 block – human KCNK3 channel inhibition, primary screen | O14649 | CHO-KCNK3 thallium flux, FluxOR fluorescence; stronger effect = lower value | B-score at 10 µM | 340,000 tested, 0.84% active | AID 602410;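 active = B-score under library mean minus 4 SD, starting fluorescence ratio at most library mean plus 5 SD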;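 also: more negative B-score means stronger inhibition of thallium flux through KCNK3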
KCNQ1 pot – human KCNQ1 channel potentiation or activation; B-score at 10 µM; P51787; 310,000 tested, 0.35% active; CHO-K1 KCNQ1, thallium flux FluxOR fluorescence; stronger effect = higher value;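 active = fluorescence ratio B-score, a plate-corrected score, at least three library SD, with initial intensity B-score within 5 SD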
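System: Stable KCNQ1 CHO-K1 line | Incubation: 90 min dye loading and 20 min compound exposure, both at room temperature | Measure: Ratio B score | Medium: Assay buffer for compound exposure, DMSO matched across wells | Compound dosing: Single-concentration screen | Probe or stimulus: K+/Tl+ depolarizing stimulus | Measured by: Kinetic FluxOR fluorescence, 10 s baseline plus 110 s post-stimulus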
hERG rescue – compounds protecting human hERG from proarrhythmic drug block | Q12809 | CHO-hERG, FluxOR thallium flux, dofetilide IC70 present | activation (rescue from dofetilide block), less the hit threshold, % at 10 µM | 310,000 tested, 0.51% active | AID 1511;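 active = activation above the mean of controls blocked by dofetilide plus 5 SD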;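 also: thallium influx through hERG after potassium depolarization seen as dye fluorescence rise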
KCNK9 block – inhibitors of human KCNK9 two-pore domain potassium channel; 310,000 tested, 1.2% active; Q9NPC2; HEK293 KCNK9, FluxOR thallium flux fluorescence; stronger effect = lower value; B-score at 10 µM;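 active = ratio B-score over 3 SD below the library mean, with starting fluorescence within 5 SD of its mean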;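 also: negative B-score means less thallium flux so channel inhibition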
Target sequence (Q9NPC2 whole entry, looked up, the tested form may be a part): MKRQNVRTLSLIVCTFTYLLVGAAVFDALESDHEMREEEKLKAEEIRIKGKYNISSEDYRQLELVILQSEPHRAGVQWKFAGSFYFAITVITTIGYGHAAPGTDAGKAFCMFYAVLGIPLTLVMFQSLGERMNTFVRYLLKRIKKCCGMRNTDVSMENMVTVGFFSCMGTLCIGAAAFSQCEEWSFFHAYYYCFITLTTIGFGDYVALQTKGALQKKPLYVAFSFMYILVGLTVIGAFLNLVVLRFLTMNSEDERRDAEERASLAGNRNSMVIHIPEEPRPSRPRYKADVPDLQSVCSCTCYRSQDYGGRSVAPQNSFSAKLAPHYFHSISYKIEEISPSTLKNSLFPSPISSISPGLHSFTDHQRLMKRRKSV
KCNK9 inh conf – confirmation of human KCNK9 potassium channel inhibitors; shares compounds with KCNK9 block; HEK293 KCNK9 cells, FluxOR thallium flux fluorescence; inhibition, % at 10 µM; 4,900 tested, 43% active; AID 492992;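 active = thallium signal inhibited by more than 5 SD of the compound-free buffer control wells, on both duplicate plates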
Kir2-1 spec – tests whether KCNK9 modulators also affect mouse Kir2.1; inhibition, % at 10 µM; AID 492993; Kir2.1 cells, FluxOR thallium flux fluorescence; 4,900 tested, 4% active; shares compounds with KCNK9 block;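 active = thallium signal drop more than 5 SD beyond the mean of the no-compound control wells, seen in both duplicate plates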;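 also: signal is fluorescence rise after thallium addition divided by baseline fluorescence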
HEK293 Tl ctr – non-induced cell nonspecific activity of KCNK9 modulators. inhibition, % at 10 µM. non-induced KCNK9-HEK293, FluxOR thallium flux. shares compounds with KCNK9 block. AID 492997. 4,900 tested, 40% active;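 active = thallium signal drop beyond 5 SD of the untreated control mean, on both duplicate plates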
Numbers stand for hits; - = inactive; . = no result shown. Shown are actives, neighbours in structure and some others; about 3.1% of the full set was active somewhere.

SMILES	KCNQ1 inh	KCNK3 block	KCNQ1 pot	hERG rescue	KCNK9 block	KCNK9 inh conf	Kir2-1 spec	HEK293 Tl ctr
Cc1cc(C)c(NC(=O)c2cccc3c2C(=O)N(C2CCCCC2)C3)c(C)c1	-	-	-	-	-12	-	-	52%
CCc1nc2nc(C)c(NS(=O)(=O)c3ccc(Cl)cc3)c(=O)n2[nH]1	-	-	-	-	-	.	.	.
Cc1sc2nc(CSc3ccccc3)nc(N3CCN(C)CC3)c2c1C	-	-	-	-	-	-	-	30%
O=C(NCC(c1ccco1)N1CCc2ccccc2C1)c1cccc([N+](=O)[O-])c1 (centres undefined)	-	-	-	-	-	.	.	.
Cc1cc(C)c(S(=O)(=O)N(C)CC(=O)NCCCn2ccnc2)c(C)c1	-	-	-	-	-	.	.	.
O=C(c1cccs1)N(Cc1ccco1)c1nc(-c2ccc(F)cc2)cs1	6	-14	-	-	-14	64%	-	48%
CCOc1ccc(NC(=O)CN(c2cc(C)cc(C)c2)S(=O)(=O)c2c(C)noc2C)cc1	-	-	-	-	-	.	.	.
Nc1nc(NS(=O)(=O)c2ccc(Cl)cc2)nn1-c1ccccc1	-	-	-	-	-	.	.	.
COC(=O)c1cn(CCOc2ccccc2F)c2ccccc12	-	-	-	-	-11	45%	-	44%
CC(C)N(C(=O)c1nn(C)c2c1CSc1ccccc1-2)C1CCCCC1	8	-	-	-	-10	34%	-	-
CCc1nnc(NS(=O)(=O)c2ccc(N/C=C(\C=O)c3nc4cc(Cl)ccc4o3)cc2)s1	-	-	-	-	-	-	-	-
CCOc1ccc(NS(=O)(=O)c2ccc(C(=O)N(C)CC(=O)Nc3ccc(C)cc3)cc2)cc1	-	-	-	-	-	.	.	.
CCCOc1ccc(-c2c(=O)n(OCc3ccc([N+](=O)[O-])cc3)c3ccccc3[n+]2[O-])cc1	-	-	-	-	-11	50%	-	34%
COc1ccc2c(c1)CCc1cnc(N)nc1-2	-	-	-	-	-	.	.	.
COc1ccc(NC(=O)c2ccc(-c3ccc([N+](=O)[O-])cc3)o2)cc1OC	-	-	-	-	-16	56.5%	-	26.5%
C/C(=N\NC(=O)c1nnn(-c2nonc2N)c1-c1ccccc1)c1ccco1	-	-	-	-	-	.	.	.
COc1cc(NC(=O)Cn2cnc3c(OCc4ccccc4)ncnc32)cc(OC)c1OC	.	-	.	.	.	.	.	.
O=[N+]([O-])c1ccc(Cl)c(S(=O)(=O)N2CCCCCC2)c1	-	-	-	-	-11	-	-	24%
CN(Cc1cccc(Cl)c1Cl)C(=O)c1cccc(S(=O)(=O)N2CCN(Cc3ccccc3)CC2)c1	-	-	-	-	-	-	-	-
COc1ccc(/C=N\NC(=O)c2ccccc2OC)cc1COc1ccccc1C	-	-	-	-	-	.	.	.
O=C(O)CSc1cc(NS(=O)(=O)c2ccc(Br)cc2)c2ccccc2c1O	-	-	-	-	-	-	-	28%
COc1cccc(NC(=O)c2sc3nc(N4CCOCC4)c4c(c3c2N)CCCC4)c1	-	-	-	-	-11	-	-	-
O=C(OCC(=O)N1CCN(c2ccccc2)CC1)c1cccc(Cl)c1	-	-	-	-	-	.	.	.
CCC(C)(C)c1ccc(OC(=O)c2cccnc2Cl)cc1	-	-	-	-	-	.	.	.
CCN(CC)c1nc(C(N)=O)cc(-c2ccccc2)n1	-	-	-	-	-8.53	-	-	-
COc1ccc(OC)c(NC(=O)c2ccc3c(c2)C(=O)N(CC2CCCO2)C3=O)c1 (centres undefined)	-	-	-	-	-	.	.	.
COC(=O)c1cccc(C(=O)N2CCCC(Nc3ccc(C)c(C)c3)C2)c1 (centres undefined)	-	-	-	-	-	-	-	-
CCS(=O)(=O)N1CCN(c2ncnc3sc(C)c(C)c23)CC1	-	-	-	-	-	.	.	.
